Test results reported in ChEMBL document CHEMBL4304758, “Development of Peptide-Based Sirtuin Defatty-Acylase Inhibitors Identified by the Fluorescence Probe, SFP3, That Can Efficiently Measure Defatty-Acylase Activity of Sirtuin” (J Med Chem, 2019).
Non-standard residues stand in square brackets, D forms with d. Residues, ends and D or L forms follow the SMILES beside them. *: point of attachment. Phenylacetyl(4-E-phenylazo) = O=C(Cc1ccc(/N=N/c2ccccc2)cc1)*; Lys(thiomyristoyl) = CCCCCCCCCCCCCC(=S)NCCCC[C@H](N)C(=O)O; X5 = CCN(CC)c1ccc(/N=N/c2ccc(CC(=O)*)cc2)cc1; X3 = CN(C)c1ccc(/N=N/c2ccc(CCC(=O)*)cc2)cc1; X4 = CN(C)c1ccc(/N=N/c2ccc(CC(=O)*)cc2)cc1; X2 = CN(C)c1ccc(/N=N/c2ccc(C(=O)*)cc2)cc1; X1 = O=C(Cc1ccc(/N=N/c2ccc(O)cc2)cc1)*

Key:
[1] = target: T1, NAD-dependent protein deacetylase sirtuin-1 (Homo sapiens, UniProt Q96EB6); test: Inhibition of recombinant human C-terminal His6-tagged SIRT1 (Met1 to Ser747 residues) defatty-acylase activity expressed in Escherichia coli using SFP3 as substrate measured at 5 mins interval for 60 mins in presence of NAD+ by fluorescence assay
T1 sequence (Q96EB6 whole entry): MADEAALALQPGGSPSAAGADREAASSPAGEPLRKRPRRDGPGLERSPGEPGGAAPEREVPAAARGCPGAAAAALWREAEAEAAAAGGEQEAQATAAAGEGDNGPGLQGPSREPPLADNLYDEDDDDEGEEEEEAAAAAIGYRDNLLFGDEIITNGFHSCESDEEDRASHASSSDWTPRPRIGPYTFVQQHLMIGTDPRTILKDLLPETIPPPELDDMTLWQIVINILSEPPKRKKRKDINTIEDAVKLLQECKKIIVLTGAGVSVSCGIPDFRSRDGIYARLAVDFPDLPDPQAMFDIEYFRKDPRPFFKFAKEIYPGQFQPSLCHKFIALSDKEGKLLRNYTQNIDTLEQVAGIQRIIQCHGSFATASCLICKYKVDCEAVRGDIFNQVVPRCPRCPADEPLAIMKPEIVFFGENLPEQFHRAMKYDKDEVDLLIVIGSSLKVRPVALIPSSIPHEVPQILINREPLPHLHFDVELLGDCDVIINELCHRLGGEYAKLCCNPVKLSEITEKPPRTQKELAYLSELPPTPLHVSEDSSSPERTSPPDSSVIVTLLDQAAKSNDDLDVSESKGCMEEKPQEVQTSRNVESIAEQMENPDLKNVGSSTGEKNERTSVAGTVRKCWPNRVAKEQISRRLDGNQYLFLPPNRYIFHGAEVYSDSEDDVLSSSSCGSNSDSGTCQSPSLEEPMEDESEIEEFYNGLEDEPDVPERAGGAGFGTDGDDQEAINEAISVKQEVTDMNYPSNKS

[2] = target: T1, NAD-dependent protein deacetylase sirtuin-1; test: Inhibition of recombinant human C-terminal His6-tagged SIRT1 (Met1 to Ser747 residues) demyristoylase activity expressed in Escherichia coli using p53(Myr)-AMC as substrate measured after 3 hrs in presence of NAD+ and trypsin by fluorescence assay
How it was run: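 SIRT1 at 14 nM final with 50 μM p53(Myr)-AMC and 500 μM NAD⁺ in Tris-HCl pH 8.0/NaCl/DTT/Triton buffer, 0.5% DMSO, 3 h at room temperature. Trypsin (100 nM final) plus nicotinamide (1 mM final) then added. Fluorescence Ex 355/Em 460 nm read every 5 min for 20 min at 37 °C. n = 3.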

[3] = target: T2, NAD-dependent protein deacetylase sirtuin-2 (Homo sapiens, UniProt Q8IXJ6); test: Inhibition of recombinant human SIRT2 defatty-acylase activity using SFP3 as substrate measured at 5 mins interval for 60 mins in presence of NAD+ by fluorescence assay
T2 sequence (Q8IXJ6 whole entry): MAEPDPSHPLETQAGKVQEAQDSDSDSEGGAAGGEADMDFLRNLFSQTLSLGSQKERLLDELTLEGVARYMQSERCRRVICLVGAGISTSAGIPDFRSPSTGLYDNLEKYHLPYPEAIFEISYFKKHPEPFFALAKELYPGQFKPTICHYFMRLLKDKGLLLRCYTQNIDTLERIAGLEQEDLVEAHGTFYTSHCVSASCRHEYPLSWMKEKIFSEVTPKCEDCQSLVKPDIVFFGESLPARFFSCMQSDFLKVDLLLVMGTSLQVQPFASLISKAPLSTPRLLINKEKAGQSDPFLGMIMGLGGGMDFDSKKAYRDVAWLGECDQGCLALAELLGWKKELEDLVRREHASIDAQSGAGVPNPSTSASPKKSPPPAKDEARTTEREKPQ

[4] = target: T2, NAD-dependent protein deacetylase sirtuin-2; test: Inhibition of recombinant human SIRT2 deacylation activity using Fluor de Lys Sirt2 as substrate measured at 5 mins interval for 30 mins in presence of NAD+ by fluorescence assay
[5] = target: T2, NAD-dependent protein deacetylase sirtuin-2; test: Inhibition of recombinant human SIRT2 demyristoylase activity using p53(Myr)-AMC as substrate measured after 3 hrs in presence of NAD+ and trypsin by fluorescence assay
[6] = target: T3, NAD-dependent protein deacetylase sirtuin-3, mitochondrial (Homo sapiens, UniProt Q9NTG7); test: Inhibition of recombinant human SIRT3 (118 to 399 residues) defatty-acylase activity expressed in Escherichia coli using SFP3 as substrate measured at 5 mins interval for 60 mins in presence of NAD+ by fluorescence assay
T3 sequence (Q9NTG7 whole entry): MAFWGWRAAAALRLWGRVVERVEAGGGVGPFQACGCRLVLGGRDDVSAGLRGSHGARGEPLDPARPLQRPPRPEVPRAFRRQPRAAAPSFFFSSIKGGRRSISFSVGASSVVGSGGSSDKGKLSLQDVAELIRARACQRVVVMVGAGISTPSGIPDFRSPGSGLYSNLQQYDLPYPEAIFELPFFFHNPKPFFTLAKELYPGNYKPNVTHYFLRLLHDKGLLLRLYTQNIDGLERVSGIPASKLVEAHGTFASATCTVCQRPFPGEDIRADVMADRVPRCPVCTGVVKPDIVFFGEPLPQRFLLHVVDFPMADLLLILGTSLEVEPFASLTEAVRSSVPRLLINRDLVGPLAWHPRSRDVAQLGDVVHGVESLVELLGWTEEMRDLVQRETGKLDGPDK

[7] = target: T3, NAD-dependent protein deacetylase sirtuin-3, mitochondrial; test: Inhibition of recombinant human SIRT3 (118 to 399 residues) demyristoylase activity expressed in Escherichia coli using p53(Myr)-AMC as substrate measured after 3 hrs in presence of NAD+ and trypsin by fluorescence assay
[8] = target: T2, NAD-dependent protein deacetylase sirtuin-2; test: Drug metabolism assessed as recombinant human SIRT2-mediated deacylation by measuring dabcyl formation at 20 uM measured up to 4 hrs in presence of NAD+ by HPLC analysis; type: ADME
How it was run: (§1)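 Compound at 20 μM final (0.2% DMSO) with 350 nM SIRT2 and 500 μM NAD⁺ at 37 °C in buffer I: 50 mM Tris-HCl pH 8.0, 150 mM NaCl, 1 mM DTT, 0.05% Triton X-100. Aliquots taken at 0 and 4 h. Reversed-phase HPLC, TFA water/acetonitrile gradient. Detection at 510, 350 or 254 nm depending on compound.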

[9] = target: T2, NAD-dependent protein deacetylase sirtuin-2; test: Drug metabolism assessed as recombinant human SIRT2-mediated deacylation by measuring dabcyl-PH formation at 20 uM measured up to 4 hrs in presence of NAD+ by HPLC analysis; type: ADME; how it was run: as §1
SIRT2 = test: Stability of the compound in SIRT assay buffer assessed as parent compound remaining at 20 uM measured after 4 hrs in presence of recombinant human SIRT2 and NAD+ by HPLC analysis; type: physicochemical; settings: read-out: Stability; how it was run: as §1
[10] = target: NAD-dependent protein deacylase sirtuin-6 (Homo sapiens, UniProt Q8N6T7); test: Inhibition of recombinant human N-terminal polyhis-tagged SIRT6 (1 to 355 residues) defatty-acylase activity expressed in Escherichia coli using SFP3 as substrate measured at 5 mins interval for 60 mins in presence of NAD+ by fluorescence assay
Sequence of NAD-dependent protein deacylase sirtuin-6 (Q8N6T7 whole entry, the tested form may be a part): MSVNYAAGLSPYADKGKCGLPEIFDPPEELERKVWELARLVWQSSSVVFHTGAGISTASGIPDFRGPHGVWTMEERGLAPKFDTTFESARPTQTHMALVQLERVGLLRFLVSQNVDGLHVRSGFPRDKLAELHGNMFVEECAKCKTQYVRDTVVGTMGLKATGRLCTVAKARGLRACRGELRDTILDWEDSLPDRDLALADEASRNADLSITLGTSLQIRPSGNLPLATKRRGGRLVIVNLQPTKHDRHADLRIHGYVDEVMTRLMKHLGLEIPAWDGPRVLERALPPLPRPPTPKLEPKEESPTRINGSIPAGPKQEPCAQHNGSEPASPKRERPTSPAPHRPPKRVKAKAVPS
How it was run: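 SIRT6 at 48 nM final with 2.5 μM SFP3 and 500 μM NAD⁺ in Tris-HCl pH 8.0 buffer with 150 mM NaCl, 1 mM DTT, 0.05% Triton X-100, final 0.2% DMSO. Enzyme added last. Fluorescence Ex 485/Em 535 nm read every 5 min for 60 min at 37 °C.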

SMILES | IC50 [1] [µM] | IC50 [2] [µM] | IC50 [3] [µM] | IC50 [4] [µM] | IC50 [5] [µM] | IC50 [6] [µM] | IC50 [7] [µM] | Drug metabolism [8] | Drug metabolism [9] | remaining at 4 h, 20 µM (SIRT2) [%] | IC50 [10] [µM]
Cc1cc(C)nc(SCC(=O)Nc2ncc(Cc3cccc4ccccc34)s2)n1 | > 10 | > 10 |  |  |  |  |  |  |  |  | 
CCCCCCCCCCCCCC(=O)NCCCC[C@H](NC(=O)OCc1ccccc1)C(=O)Nc1ccccc1 |  |  | > 2 | > 1 |  |  |  |  |  |  | 
C[C@H](NC(=O)[C@H](CCCCNC(=O)Cc1ccc(/N=N/c2ccc(O)cc2)cc1)NC(=O)OCc1ccccc1)C(N)=O |  |  | > 2 | 0.19 |  |  |  |  |  |  | 
C[C@H](NC(=O)[C@H](CCCCNC(=O)Cc1ccc(/N=N/c2ccc(OCCc3ccccc3)cc2)cc1)NC(=O)OCc1ccccc1)C(N)=O | > 2 |  | > 2 | 0.4 | > 2 | > 2 |  |  |  |  | 
C[C@H](NC(=O)[C@H](CCCCNC(=O)Cc1ccc(/N=N/c2ccc(OCc3ccccc3)cc2)cc1)NC(=O)OCc1ccccc1)C(N)=O |  |  | > 2 | 0.19 |  |  |  |  |  |  | 
CC[C@H](C)[C@H](NC(C)=O)C(=O)N[C@@H](CCCCNC(=O)Cc1ccc(/N=N/c2ccccc2)cc1)C(=O)N[C@@H](CCCNC(=N)N)C(N)=O | 0.27 | 0.084 | 0.063 | 0.11 | 0.25 |  |  |  |  |  | 
CC[C@H](C)[C@H](NC(=O)[C@H](CCCNC(=N)N)NC(C)=O)C(=O)N[C@@H](CCCCNC(=O)Cc1ccc(/N=N/c2ccccc2)cc1)C(=O)N[C@@H](CCCNC(=N)N)C(=O)N[C@@H](Cc1ccc(O)cc1)C(N)=O (Ac-RIK(Phenylacetyl(4-E-phenylazo))RY-NH2) | 0.048 | 0.071 | 0.019 | 0.18 | 0.051 | 0.077 | 0.34 |  |  |  | 
CC[C@H](C)[C@H](NC(=O)[C@H](CCCNC(=N)N)NC(C)=O)C(=O)N[C@@H](CCCCNC(=O)Cc1ccc(/N=N/c2ccc(O)cc2)cc1)C(=O)N[C@@H](CCCNC(=N)N)C(=O)N[C@@H](Cc1ccc(O)cc1)C(N)=O (Ac-RIK(X1)RY-NH2) | 0.12 | 0.05 | 0.019 | 0.11 | 0.044 | 0.055 | 0.19 |  |  |  | 
CC[C@H](C)[C@H](NC(=O)[C@H](CCCNC(=N)N)NC(C)=O)C(=O)N[C@@H](CCCCNC(=O)c1ccc(/N=N/c2ccc(N(C)C)cc2)cc1)C(=O)N[C@@H](CCCNC(=N)N)C(=O)N[C@@H](Cc1ccc(O)cc1)C(N)=O (Ac-RIK(X2)RY-NH2) | > 2 |  | 0.43 | 1.6 | 1.6 | 0.77 |  | Metabolite_Detected |  |  | 
CC[C@H](C)[C@H](NC(=O)[C@H](CCCNC(=N)N)NC(C)=O)C(=O)N[C@@H](CCCCNC(=O)CCc1ccc(/N=N/c2ccc(N(C)C)cc2)cc1)C(=O)N[C@@H](CCCNC(=N)N)C(=O)N[C@@H](Cc1ccc(O)cc1)C(N)=O (Ac-RIK(X3)RY-NH2) | 1.7 |  | 0.3 | 1.1 | > 2 | 1.5 |  |  | Metabolite_Detected |  | 
CC[C@H](C)[C@H](NC(=O)[C@H](CCCNC(=N)N)NC(C)=O)C(=O)N[C@@H](CCCCNC(=O)Cc1ccc(/N=N/c2ccc(N(C)C)cc2)cc1)C(=O)N[C@@H](CCCNC(=N)N)C(=O)N[C@@H](Cc1ccc(O)cc1)C(N)=O (Ac-RIK(X4)RY-NH2) | 0.4 | 0.098 | 0.036 | 0.17 | 0.13 | 0.11 | 0.33 |  |  | > 99 | 
CC[C@H](C)[C@H](NC(=O)[C@H](CCCNC(=N)N)NC(C)=O)C(=O)N[C@@H](CCCCNC(=O)Cc1ccc(/N=N/c2ccc(N(CC)CC)cc2)cc1)C(=O)N[C@@H](CCCNC(=N)N)C(=O)N[C@@H](Cc1ccc(O)cc1)C(N)=O (Ac-RIK(X5)RY-NH2) | 1.1 | 0.14 | 0.068 | 0.26 | 0.19 | 0.18 | 0.48 |  |  |  | 
CCCCCCCCCCCCCC(=S)NCCCC[C@H](NC(=O)[C@@H](NC(=O)[C@H](CCCNC(=N)N)NC(C)=O)[C@@H](C)CC)C(=O)N[C@@H](CCCNC(=N)N)C(=O)N[C@@H](Cc1ccc(O)cc1)C(N)=O (Ac-RI[Lys(thiomyristoyl)]RY-NH2) | 0.33 | 0.026 | 0.022 | 0.11 | 0.044 | 0.046 | 0.13 |  |  |  | 0.25
CC[C@H](C)[C@H](NC(=O)[C@@H](NC(=O)[C@H](CCCCNC(=O)Cc1ccc(/N=N/c2ccccc2)cc1)NC(=O)[C@H](CC(=O)O)NC(=O)[C@H](CO)NC(C)=O)[C@@H](C)O)C(N)=O (Ac-SDK(Phenylacetyl(4-E-phenylazo))TI-NH2) | > 2 |  | 1.5 | 0.58 | > 2 | > 2 |  |  |  |  | 
CC[C@H](C)[C@H](NC(=O)[C@@H](NC(=O)[C@H](CCCCNC(=O)c1ccc(/N=N/c2ccc(N(C)C)cc2)cc1)NC(=O)[C@H](CC(=O)O)NC(=O)[C@H](CO)NC(C)=O)[C@@H](C)O)C(N)=O (Ac-SDK(X2)TI-NH2) | > 2 |  | > 2 | 1.2 | > 2 | > 2 |  |  |  |  | 
CC[C@H](C)[C@H](NC(=O)[C@H](CCCCNC(=O)Cc1ccc(/N=N/c2ccccc2)cc1)NC(=O)[C@@H](NC(C)=O)C(C)C)C(=O)N[C@@H](CCCCN)C(=O)N[C@@H](CCCCN)C(N)=O (Ac-VK(Phenylacetyl(4-E-phenylazo))IKK-NH2) | 1.4 | 0.43 | 0.12 | 0.12 | 0.52 |  |  |  |  |  | 
